# From PubChem BioAssay
# Hits are enriched below; roughly 1.9% of the tested compounds scored in any of these assays.
# CHRM4 agonist = agonists of human muscarinic M4 receptor (CHRM4); 360,000 compounds, 0.14% hits; activation, % at 3 µM; AID 624127; CHO-K1 hM4/Gqi5, Fluo-8 calcium fluorescence; vehicle 0%, full acetylcholine response 100%;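 active = activation above the run mean over all test wells plus 3 SD, cut at about 32% in these data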;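 also: peak over basal fluorescence ratio per well then scaled between controls; 0% = DMSO wells and 100% = acetylcholine at EC100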
# Target sequence (P08173 whole entry, looked up): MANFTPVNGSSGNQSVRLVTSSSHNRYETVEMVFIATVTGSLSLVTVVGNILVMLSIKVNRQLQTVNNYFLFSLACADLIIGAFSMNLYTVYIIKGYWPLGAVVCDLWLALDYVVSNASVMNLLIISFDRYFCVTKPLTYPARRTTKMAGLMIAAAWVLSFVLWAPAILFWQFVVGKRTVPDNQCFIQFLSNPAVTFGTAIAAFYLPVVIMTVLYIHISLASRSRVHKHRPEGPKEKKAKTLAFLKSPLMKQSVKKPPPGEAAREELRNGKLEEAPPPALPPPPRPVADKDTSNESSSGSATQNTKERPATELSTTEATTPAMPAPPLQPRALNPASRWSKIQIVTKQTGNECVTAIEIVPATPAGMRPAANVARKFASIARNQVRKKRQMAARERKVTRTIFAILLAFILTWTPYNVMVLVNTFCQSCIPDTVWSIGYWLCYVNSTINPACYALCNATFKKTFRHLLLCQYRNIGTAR
# CHRM4 antagonist = blocks acetylcholine activation of human M4 receptor | P08173 | CHO-hM4 cells, ACh EC80, Fluo-8 calcium fluorescence | inhibition, % at 3 µM | 360,000 compounds, 0.73% hits | AID 624125;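 active = inhibition above its plate's cutoff, the mean inhibition of sample wells plus 3 SD, cut at about 27% in these data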;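 also: 0% = acetylcholine EC80 with DMSO and 100% = DMSO without agonist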
# CHRM5 agonist = agonists of human muscarinic M5 receptor (CHRM5); activation, % at 3 µM; AID 624037; CHO-K1 hM5 cells, Fluo-8 calcium fluorescence; 0% DMSO wells, 100% maximal acetylcholine response; 360,000 compounds, 0.19% hits; P08912;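 active = activation above the run's mean over test compounds plus 3 SD, cut at about 23% in these data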;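 also: signal is peak over basal fluorescence ratio across the kinetic read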
# M4 PAM = positive allosteric modulators of human muscarinic M4 receptor | 360,000 compounds, 0.4% hits | activation, % at 3 µM | CHO-K1 hM4/Gqi5, Fluo-8 calcium fluorescence, ACh EC20; 0% = ACh EC20, 100% = maximal ACh;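 active = activation above its plate's cutoff, the mean activation of sample wells plus 3 SD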
# CHRM5 antagonist = antagonists of human muscarinic M5 receptor (CHRM5); P08912; 360,000 compounds, 0.59% hits; inhibition, % at 3 µM; CHO-hM5 cells, Fluo-8 calcium fluorescence, ACh EC80; AID 624040;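 active = inhibition above a per-plate cutoff, the mean of that plate's test compounds plus 3 SD, cut at about 27% in these data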;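 also: 0% = acetylcholine EC80 with DMSO and 100% = DMSO without agonist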
# M5 PAM = CHRM5 positive allosteric modulation; P08912; CHO-K1 hM5, Fluo-8 calcium, ACh EC20 PAM; 0% = ACh EC20, 100% = ACh EC100; activation, % at 3 µM; 360,000 compounds, 0.3% hits; AID 624038;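 active = activation above the run cutoff, the mean activation of all test compounds plus 3 SD, cut at about 18% in these data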
#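 Measured by: Fluo-8 calcium fluorescence; material: human M5 receptor in CHO-K1 cells; schedule: Post-acetylcholine fluorescence recording 140 s; benchmarks: low control EC20 acetylcholine (0%), high control EC100 acetylcholine (100%); read-out: Max/basal fluorescence ratio as % of EC20–EC100 ACh window; compound: single dose, 3 µM nominal final test concentration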
# * hit, by the source's call; + = active, no number.
SMILES,CHRM4 agonist,CHRM4 antagonist,CHRM5 agonist,M4 PAM,CHRM5 antagonist,M5 PAM
Cc1ccc(C)c(-c2nnc(OCC(=O)Nc3cc(C)on3)c3ccccc23)c1,0.0,-1.0,2.4,16.2*,-4.6,8.3
CCOC(=O)c1sc(NC(=O)Nc2ccccc2Cl)cc1C,10.2,-20.0,2.7,-6.0,20.9,-21.6
COc1ccc(CNC(=O)COC(=O)c2[nH]c(C)c(C(C)=O)c2C)cc1OC,1.1,-3.5,3.2,3.1,10.8,2.0
CC(Oc1ccc(Cl)cc1)C(=O)NNC(=S)NC(=O)c1ccco1 (stereo unspecified),63.4*,13.1,26.3*,-9.9,6.5,-11.4
CCOC(=O)c1[nH]c2ccc(Br)cc2c1NC(=O)CCN1CCCC(C)(C)C1,2.7,32.6*,-6.4,-33.7,46.0*,-20.4
C#CCNC(=O)C[C@@H]1C[C@@]2(C(=O)OCC)CCCC=C2N(Cc2ccc3c(c2)OCO3)C1=O,1.3,-9.8,2.0,19.6,-19.1,10.1
CCOC(=O)/C=c1\s/c(=C(\C#N)C(=O)NC)n(-c2ccccc2)c1=O,1.3,1.7,-2.1,17.5,-12.3,22.8*
CC(C)CNC(=O)C1(C)CCCCCN1C(=O)c1csnn1 (stereo unspecified),0.7,-18.1,-0.2,18.8*,3.9,1.7
Cc1cc(CN(C)C(=O)c2ccc3nc(Cc4ccccc4F)oc3c2)on1,1.1,3.8,-3.3,11.3,10.1,1.6
FC(F)(F)c1cccc(NC(=S)NC(c2ccccc2)c2ccccc2)c1,13.7,12.4,2.0,-18.3,27.3*,-18.6
CCN(CC)CCNC(=O)c1ccc(NC(=O)c2ccc3c(c2)CCC3)cc1,1.4,-15.5,-10.4,-4.3,-1.1,-2.1
O=C(c1noc2c1CCCC2)N1CCN(c2ccc(F)cc2)CC1,3.1,29.1*,2.2,3.1,-0.8,3.1
COC(=O)N/N=C(\C)c1ccc(-n2ccnc2)cc1,1.0,-4.1,-1.5,-0.5,-11.1,-2.9
CC(C(=O)Nc1ccc2c(c1)OCCO2)c1ccc([N+](=O)[O-])cc1 (stereo unspecified),17.1,2.6,32.3*,-9.9,1.4,-10.6
Cc1cc(C)cc(OCC(=O)Nc2ccc(N3CCN(C(=O)c4ccco4)CC3)cc2)c1,26.6,32.1*,6.4,-17.6,18.0,-23.9
Cc1cc2cc(CNC(=O)c3ccc(S(=O)(=O)N4CCCC4)cc3)ccc2n1C,2.8,35.0*,-0.7,-15.1,7.9,-6.5
COc1ccc(C(C(=O)NC2CCCCC2)N(CC2CCCO2)C(=O)C2COc3ccccc3O2)cc1OC (stereo unspecified),1.0,-12.2,-2.9,12.6,-16.1,33.4*
O=C(c1[nH]c(C(F)(F)F)nc1-c1ccccc1)N1CCN(c2c(Cl)cncc2Cl)CC1,45.6*,3.3,35.8*,-6.8,14.3,-6.3
O=C(CSc1nnc2c(n1)[nH]c1ccccc12)NCc1ccccc1F,-0.1,-8.6,-2.2,4.2,5.6,-4.3
COc1ccccc1C(CC(=O)c1ccccc1)C(=O)c1ccccc1 (stereo unspecified),14.2,27.4*,4.8,-11.0,8.6,-14.2
CCOC(=O)c1c(NC(=O)COC(=O)Cn2cnc3c2c(=O)n(C)c(=O)n3C)sc(C)c1CC,2.8,-4.6,1.0,23.8*,6.2,-8.9
Cc1nn(-c2cc(C(F)(F)F)ccc2Cl)c2nc(C(Cl)(Cl)Cl)[nH]c(=O)c12,1.1,5.6,13.5,-7.7,3.8,19.4*
O=C(Cc1ccc(Cl)cc1)Nc1ccccc1C(=O)N1CCCCC1,1.1,2.7,-0.1,-2.9,27.6*,-11.7
CCN(CC)c1ccc(S(=O)(=O)N2CCOCC2)cc1NC(=O)COC(=O)/C=C/c1ccc(C)o1,22.1,10.8,-2.4,-8.7,31.1*,-34.0
CC(C)[C@H](NC(=O)OCc1ccccc1)C(=O)OCC(=O)NC1CCCCC1,0.5,-0.2,-4.2,0.7,-0.3,-2.8
SMILES,CHRM4 agonist,CHRM4 antagonist,CHRM5 agonist,M4 PAM,CHRM5 antagonist,M5 PAM
CCOC(=O)C1=CCC(c2cccs2)N(S(=O)(=O)c2ccc(C)cc2)C1 (stereo unspecified),-1.8,2.0,-3.2,-8.9,4.2,-9.4
CC(C)Cc1nn2c(N)c(/C=C3\C=Nc4ccccc43)c(=O)nc2s1,14.0,1.0,2.7,-8.4,32.2*,-18.7
CN(CC(=O)Nc1cccc(F)c1)C(=O)CCC1CCCCC1,1.9,-3.2,1.1,17.8*,-5.9,7.2
Cc1ccc(C)c(S(=O)(=O)NCc2ccc(C(=O)N3CCN(C)CC3)cc2)c1,1.2,-11.9,2.9,20.4*,-7.3,13.7
CC(C)(C)NCCC(O)c1cc(C(F)(F)F)nc2c(C(F)(F)F)cccc12 (stereo unspecified),14.4,-2.4,3.9,-2.7,2.5,4.9
CCc1ccccc1NC(=S)N(Cc1cccc(C)c1)c1cccnc1,0.7,0.3,-17.0,-3.6,18.2,-1.6
O=C(CSc1ccccc1)NCC1(N2CCOCC2)CCCCC1,0.7,-0.6,-4.0,-5.5,0.0,0.6
CCOC(=O)N1CCN(c2ccnc3cc(Cl)ccc23)CC1,6.3,77.2*,-5.1,-22.9,12.6,-15.1
OC1(c2cccs2)CN(c2ccc(Cl)cc2)C2=[N+]1CCCS2 (stereo unspecified),1.2,-1.1,-4.5,2.3,10.6,2.6
COC(=O)[C@]12CCCCC=C1N(Cc1ccco1)C(=O)[C@H](CC(=O)NCc1ccccc1)C2,8.4,-9.5,3.9,10.4,-3.9,-0.9
COc1cc(-c2coc3c(C(=O)NCc4ccc(OC)c(OC)c4)cccc23)ccc1O,22.9,5.5,10.0,-8.8,15.1,-16.1
CCCCN1C(=O)/C(=C/C=C2\SCCN2C)SC1=S,20.7,13.7,40.5*,-7.3,20.7,-9.2
O=C(Nc1ccc(F)cc1)Nc1cc(OCC(F)(F)F)cc(OCC(F)(F)F)c1,12.1,18.9,8.0,-12.9,30.5*,-17.7
COc1ccc(C2CC(=O)C(C=NCCO)=C(O)C2)cc1OC (stereo unspecified),1.1,3.7,1.0,13.3,-7.8,4.5
COc1cc(C(CC(=O)Nc2cccc(C)n2)N2Cc3ccccc3C2=O)cc(OC)c1OC (stereo unspecified),1.8,-10.8,-2.8,3.9,5.2,-3.9
CCCCCCCCOc1ccc(C(=O)O)cc1,1.6,1.6,1.4,22.0*,4.3,6.0
COc1ccc(N2CCN(C(=O)CSc3nnc4n3C(C)(C)Cc3ccccc3-4)CC2)cc1,-0.1,3.8,-1.1,4.2,2.4,-1.6
COc1ccc(NC(=O)C2(c3ccccc3)CCCC2)cc1,-0.8,2.5,-7.1,-4.1,0.4,-7.8
CCC(CO)N=C1CC(C)(C)CC(=O)/C1=C(/O)CCCN1C(=O)c2ccccc2C1=O (stereo unspecified),16.9,-1.2,2.7,-2.9,13.1,-12.1
CCN1/C(=C/C=C/c2oc3ccc(-c4ccccc4)cc3[n+]2CC)Oc2ccc(-c3ccccc3)cc21,+,98.8*,+,-3.3,101.7*,-33.9
O=C(COC(=O)/C=C/c1ccc(S(=O)(=O)N2CCOCC2)cc1)NCc1ccc(Cl)cc1,2.2,-16.1,9.2,16.8,-15.8,19.4*
